In ChEMBL document CHEMBL1154862, “Synthesis of potent BACE-1 inhibitors incorporating a hydroxyethylene isostere as central core” (Eur J Med Chem, 2010):

How the values were obtained:
[1] = target: Cathepsin D (Homo sapiens, UniProt P07339); assay: Inhibition of human liver cathepsin D after 20 mins by homogeneous time resolved fluorescence assay
[2] = target: T1, Beta-secretase 1 (Homo sapiens, UniProt P56817); assay: Inhibition of human BACE1 in HEK293 cells stably co-transfected with mutant APP(swAPP751) assessed as Amyloid beta 1-40 level after 24 hrs by ELISA; type: cell-based
Summary of the method: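 HEK-293 cells stably expressing Swedish mutant APP (swAPP751), grown in DMEM with 10% FCS, penicillin/streptomycin and 200 µg/mL hygromycin at 37 °C, 5% CO2. Seeded 2 × 10^4 cells/well, settled overnight, washed once with fresh medium, then inhibitor added (DMSO at most 1% final). Medium collected after 24 h; secreted Aβ1–40 measured by ELISA.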

[3] = target: T1, Beta-secretase 1; assay: Inhibition of BACE1 after 30 mins by homogeneous time resolved fluorescence assay

Cathepsin D, sequence (P07339 65-162 limits assumed): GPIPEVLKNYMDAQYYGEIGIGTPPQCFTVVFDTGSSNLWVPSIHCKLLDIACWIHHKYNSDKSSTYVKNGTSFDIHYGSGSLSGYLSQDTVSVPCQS
Cathepsin D, sequence (P07339 169-412 limits assumed): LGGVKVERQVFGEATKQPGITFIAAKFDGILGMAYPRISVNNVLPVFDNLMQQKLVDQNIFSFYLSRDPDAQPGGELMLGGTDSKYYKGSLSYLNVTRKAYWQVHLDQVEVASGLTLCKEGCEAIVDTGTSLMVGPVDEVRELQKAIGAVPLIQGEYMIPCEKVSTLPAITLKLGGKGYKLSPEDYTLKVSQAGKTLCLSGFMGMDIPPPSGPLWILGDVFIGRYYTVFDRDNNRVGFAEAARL
T1 sequence (P56817 whole entry): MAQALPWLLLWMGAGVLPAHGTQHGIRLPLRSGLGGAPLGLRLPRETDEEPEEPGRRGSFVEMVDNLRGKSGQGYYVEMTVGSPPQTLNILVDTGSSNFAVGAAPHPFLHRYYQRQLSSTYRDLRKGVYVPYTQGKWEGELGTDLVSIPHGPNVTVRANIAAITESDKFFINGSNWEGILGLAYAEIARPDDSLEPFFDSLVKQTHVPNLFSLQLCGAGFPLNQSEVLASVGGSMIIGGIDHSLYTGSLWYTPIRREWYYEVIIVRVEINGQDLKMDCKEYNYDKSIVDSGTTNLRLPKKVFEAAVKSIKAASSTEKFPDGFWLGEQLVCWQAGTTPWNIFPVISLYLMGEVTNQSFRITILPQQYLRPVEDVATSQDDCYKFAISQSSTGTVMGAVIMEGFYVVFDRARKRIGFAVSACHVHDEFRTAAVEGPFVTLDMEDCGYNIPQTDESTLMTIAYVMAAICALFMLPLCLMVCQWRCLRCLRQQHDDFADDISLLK

Row | IC50 [1] | IC50 [2] | IC50 [3] | Structure (SMILES)
1 | 120 nM | 340 nM | 10 nM | CC(C)[C@H](NC(=O)[C@@H](C)C[C@H](O)[C@H](COc1cc(F)cc(F)c1)NC(=O)c1cc(C(=O)N[C@H](C)c2ccccc2)cc(N(C)S(C)(=O)=O)c1)C(=O)NCc1ccccc1
2 | > 5000 nM | – | 1260 nM | CNC(=O)c1cc(C(=O)N[C@@H](COCc2cc(F)cc(F)c2)[C@@H](O)C[C@@H](C)C(=O)N[C@H](C(=O)NCc2ccccc2)C(C)C)cc(N(C)S(C)(=O)=O)c1
3 | 210 nM | 4500 nM | – | CC(C)[C@H](NC(=O)[C@H](C)C[C@H](O)[C@H](COCc1cc(F)cc(F)c1)NC(=O)c1cc(C(=O)N[C@H](C)c2ccccc2)cc(N(C)S(C)(=O)=O)c1)C(=O)NCc1ccccc1
4 | 0.63 nM | – | 10000 nM | CSCC[C@H](NC(=O)[C@@H](NC(=O)OC(C)(C)C)C(C)C)C(=O)N[C@@H](COCc1cc(F)cc(F)c1)[C@@H](O)C[C@@H](C)C(=O)N[C@H](C(=O)NCc1ccccc1)C(C)C
5 | 59 nM | 160 nM | 3.1 nM | CC(C)[C@H](NC(=O)[C@H](C)C[C@H](O)[C@H](COc1cc(F)cc(F)c1)NC(=O)c1cc(C(=O)N[C@H](C)c2ccccc2)cc(N(C)S(C)(=O)=O)c1)C(=O)NCc1ccccc1
6 | > 5000 nM | – | > 10000 nM | C[C@H](C[C@H](O)[C@H](COCc1cc(F)cc(F)c1)NC(=O)c1cc(C(=O)N[C@H](C)c2ccccc2)cc(N(C)S(C)(=O)=O)c1)C(=O)NC1CC1
7 | 41 nM | 1000 nM | 3.6 nM | CC(C)[C@H](NC(=O)[C@H](C)C[C@H](O)[C@H](COCc1ccccc1)NC(=O)c1cc(C(=O)N[C@H](C)c2ccccc2)cc(N(C)S(C)(=O)=O)c1)C(=O)NCc1ccccc1
